APJ ag = activates the human apelin receptor APJ | CHO-K1 APJ PathHunter beta-arrestin, luminescence; 0% DMSO wells, 100% apelin | activation, % at 20 µM | hit rate 0.11% among 330,000 | P35414;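 active = activation more than six SD over the plate average, tested at 20 µM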;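 note: 0% = DMSO alone and 100% = apelin-13 at 10 nM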
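Material: engineered CHO-K1 APJ arrestin reporter cells; amount: 1000 CHO-K1 reporter cells seeded per well; incubation: compound stimulation 90 min at 25 °C, detection 60 min; signal: luminescent beta-gal fragment complementation, chemiluminescent substrate; read-out basis: APJ agonist activity; controls: DMSO-only wells as negative, 10 nM Apelin-13 as positive control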
EBI2 block = blocks human EBI2 receptor beta-arrestin signaling | P32249 | inhibition, % at 5 µM | EBI2 beta-arrestin recruitment, luminescence, 7a,25-OHC stimulated | hit rate 0.81% among 360,000; in the data active = inhibition above about 38%;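 note: enzyme fragment complementation signal reports receptor beta-arrestin coupling in cells; 0% = agonist plus DMSO wells and 100% = wells without agonist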
CCR6 antagonist = blocks CCL20-driven beta-arrestin recruitment at human CCR6 | P51684 | CHO-K1 CCR6 PathHunter beta-arrestin, luminescence, CCL20-stimulated | inhibition, % at 20 µM | hit rate 0.49% among 340,000 | AID 493098;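 active = compounds whose inhibition of the agonist-driven luminescence signal at 20 µM reaches about 50%, limit read from the data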;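 note: cells stimulated with CCL20 at 14 nM final; plate controls were DMSO with CCL20 for no effect and DMSO without agonist for full effect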
Target sequence (P51684 whole entry, looked up): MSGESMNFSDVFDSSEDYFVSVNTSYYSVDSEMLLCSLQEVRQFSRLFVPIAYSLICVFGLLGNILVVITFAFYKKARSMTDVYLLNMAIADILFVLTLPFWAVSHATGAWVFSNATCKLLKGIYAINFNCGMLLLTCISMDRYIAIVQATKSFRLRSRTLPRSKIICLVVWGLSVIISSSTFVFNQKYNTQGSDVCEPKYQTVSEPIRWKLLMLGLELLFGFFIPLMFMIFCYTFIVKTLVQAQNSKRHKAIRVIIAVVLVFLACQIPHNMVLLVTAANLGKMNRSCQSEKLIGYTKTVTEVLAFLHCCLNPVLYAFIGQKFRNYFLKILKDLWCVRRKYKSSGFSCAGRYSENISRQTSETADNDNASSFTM
APJ antag = antagonists of human APJ apelin receptor. CHO-K1 APJ beta-arrestin complementation, luminescence. inhibition, % at 20 µM. hit rate 0.32% among 330,000;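 active = inhibition above about 40% at 20 µM, limit read from the data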;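 note: cells challenged with 10 nM apelin-13 agonist together with compound; plate controls were apelin-13 plus DMSO wells for no effect and DMSO wells lacking apelin-13 for full effect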
CXCR6 block = CXCR6 (human) receptor inhibition | hit rate 0.36% among 360,000 | CHO-K1 PathHunter CXCR6 beta-arrestin, luminescence | inhibition, % at 20 µM; in the data active = inhibition above about 34%, passing the limit was not always enough;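 note: antagonist mode with CXCL16 agonist at 10 nM final; 0% = 10 nM CXCL16 with DMSO and 100% = unstimulated wells without agonist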
* marks the source's active call; other numbers are inactive results. Sampled rows, rich in hits. Any-hit rate of the full collection: about 1.5%.

Screening O=C(O)CCCN1C(=O)/C(=C/c2ccc(-c3nc4ccccc4s3)o2)SC1=S returned APJ ag -5, EBI2 block 53*, CCR6 antagonist 35, APJ antag 10 and CXCR6 block 32.
`CC(C)CC(=O)N1CCN(C(=O)c2cccc(F)c2)CC1` gave APJ ag 0, EBI2 block -4, CCR6 antagonist -16, APJ antag 10 and CXCR6 block -4.
For COc1ccc(/C(C)=N/Nc2ncc(Cl)cc2Cl)c(O)c1 the results were APJ ag -1, EBI2 block 43*, CCR6 antagonist 22, APJ antag 11 and CXCR6 block 2.
COc1ccccc1N(CC(=O)NC1CCCC1)S(=O)(=O)c1cccc(C(F)(F)F)c1 was read as APJ ag -7, EBI2 block -17, CCR6 antagonist 12, APJ antag 20 and CXCR6 block 3.
`N#CCc1cc2ccc3cccc4ccc(c1)c2c34` gave APJ ag 2, EBI2 block -14, CCR6 antagonist -1, APJ antag 11 and CXCR6 block -3.
For O=C(COc1ccccc1/C=C1\SC(=S)NC1=O)Nc1ccc(F)cc1 the results were APJ ag -5, EBI2 block -4, CCR6 antagonist 28, APJ antag 16 and CXCR6 block 8.
Screening CCOC(=O)/C(=C\c1ccccc1)C(=O)c1cc(C(C)=O)c(Nc2ccccc2)s1 returned APJ ag 6, EBI2 block 48*, CCR6 antagonist 27, APJ antag 17 and CXCR6 block 11.
For CC(CCc1ccccc1)NCC#N (centres undefined) the results were APJ ag -2, EBI2 block -2, CCR6 antagonist 5, APJ antag -1 and CXCR6 block -9.
Screening COc1ccc2cc(S(=O)(=O)NC3CC(C)(C)NC(C)(C)C3)ccc2c1 returned APJ ag -3, EBI2 block -2, CCR6 antagonist 12, APJ antag 1 and CXCR6 block -8.
For Cn1c2ccccc2c2ccc3c(c21)C(=O)C=CC3=O the results were EBI2 block -36, CCR6 antagonist 109* and CXCR6 block 70*.
CN(C(=O)COC(=O)Cn1c(C(F)(F)F)nc2ccccc21)c1c(N)n(Cc2ccccc2)c(=O)[nH]c1=O was read as APJ ag -7, EBI2 block 9, CCR6 antagonist 12, APJ antag 13 and CXCR6 block 6.
For CCCN1/C(=C2/SC(=S)N(CC)C2=O)C=Cc2ccccc21 the results were APJ ag -9, EBI2 block 3, CCR6 antagonist 54*, APJ antag 37 and CXCR6 block 34.
Screening CC1(C)OC(c2ccccc2)=C/C(=C/C=C2C(=O)c3ccccc3C2=O)O1 returned APJ ag -7, EBI2 block 10, CCR6 antagonist 59*, APJ antag 36 and CXCR6 block 46*.
For CN(C)CCCNC(=O)c1ccccn1 the results were APJ ag -2, EBI2 block -10, CCR6 antagonist 13, APJ antag -3 and CXCR6 block 11.
`CN(C)S(=O)(=O)c1cccc(NC(=O)CSc2cccc3cccnc23)c1` gave APJ ag -6, EBI2 block 29, CCR6 antagonist 71*, APJ antag 11 and CXCR6 block 51*.
Screening O=C(CSC1=Nc2ccccc2C2CC=NN12)Nc1ccc2c(c1)OCO2 (centres undefined) returned EBI2 block 5, CCR6 antagonist 54* and CXCR6 block 29.
For Cc1cccc(NC(=O)Nc2ccc(Oc3c(F)c(F)c(F)c(F)c3F)cc2)c1 the results were APJ ag 3, EBI2 block 8, CCR6 antagonist 9, APJ antag -2 and CXCR6 block -8.
`C=CCOc1cccc(C(=O)/C=C2/C(=O)Nc3ccccc32)c1` gave APJ ag 2, EBI2 block 84*, CCR6 antagonist 46, APJ antag -1 and CXCR6 block 35.
Screening O=[N+]([O-])c1ccc(O)c(N=Cc2sc3ccccc3c2O)c1 returned EBI2 block 35, CCR6 antagonist 54* and CXCR6 block 20.
Screening CC1=C(C(=O)Nc2ccccn2)C(c2ccc(Cl)cc2)NC(=S)N1 (centres undefined) returned APJ ag -3, EBI2 block 5, CCR6 antagonist 10, APJ antag 20 and CXCR6 block 6.
Screening O=C(Cn1sc2ccccc2c1=O)Nc1ccccc1 returned EBI2 block -1 and CXCR6 block -5.
For CCNC(=O)C1(C)CCCN(C(=O)/C=C/c2ccccc2)C1 (centres undefined) the results were EBI2 block 2 and CXCR6 block -11.
For Cc1cccc(-n2nc([N+](=O)[O-])c(=NC3CCN(Cc4ccccc4)CC3)n2O)c1 the results were APJ ag 16*, EBI2 block -26, CCR6 antagonist 0, APJ antag -70 and CXCR6 block -14.
For O=C1N/C(=C/c2ccc(N3CCOCC3)o2)C(=O)N1c1cccc(Cl)c1 the results were APJ ag -3, EBI2 block 14, CCR6 antagonist 39, APJ antag 29 and CXCR6 block -3.
For COC(=O)C1=NN(C(=O)c2cccc(Br)c2)C(O)(c2ccc(Cl)cc2)C1 (centres undefined) the results were APJ ag 0, EBI2 block -19, APJ antag 5 and CXCR6 block 45*.
Screening CC1CCN(c2ccc(C(=O)Nc3ccc4c(c3)OCO4)cc2[N+](=O)[O-])CC1 returned APJ ag -3, EBI2 block 13, CCR6 antagonist 17, APJ antag 22 and CXCR6 block 17.
Screening Cc1nn(CC(=O)NCCN2CCCCC2C)c(=O)c2cc(-c3ccccc3)nn12 (centres undefined) returned APJ ag 6, EBI2 block -5, CCR6 antagonist 9, APJ antag 21 and CXCR6 block 9.
Screening Cc1[nH]n(C2=NCCS2)c(=O)c1N=Nc1cccc(C(F)(F)F)c1 returned APJ ag -7, EBI2 block 16, CCR6 antagonist 58*, APJ antag 38 and CXCR6 block 53*.
CNC(CC(=O)c1ccc([N+](=O)[O-])cc1)C(Cl)(Cl)Cl (centres undefined) was read as EBI2 block -1 and CXCR6 block 90*.
For O=C(COC(=O)C1CCN(C(=O)c2ccc(Cl)cc2)CC1)Nc1ccccc1F the results were APJ ag -4, EBI2 block 15, CCR6 antagonist 14, APJ antag -7 and CXCR6 block 6.
For CCn1c(SC(=O)NC2CCCCC2)nnc1-c1cccs1 the results were APJ ag -2, EBI2 block 6, CCR6 antagonist 51*, APJ antag -12 and CXCR6 block 15.

Bioassay records (PubChem BioAssay)
